Assay results taken from article PMC6044926 (ACS Omega, 2017).
Where a chain is given by its changes, count along the chain named. Names and notes keep the numbering of the source. Values joined by “and” are separate entries in the source; they are usually repeats but may differ in a detail not shown here. Identical values can stand only once. “Also recorded” adds a separate entry of the source.

Experiments:
[1] = target: T1, TPMTwt (Homo sapiens, UniProt P51580); assay: Thermal denaturation by CD at 222 nm in the presence of ligand, TPMTwt; type: binding
T1 sequence (P51580 1-245): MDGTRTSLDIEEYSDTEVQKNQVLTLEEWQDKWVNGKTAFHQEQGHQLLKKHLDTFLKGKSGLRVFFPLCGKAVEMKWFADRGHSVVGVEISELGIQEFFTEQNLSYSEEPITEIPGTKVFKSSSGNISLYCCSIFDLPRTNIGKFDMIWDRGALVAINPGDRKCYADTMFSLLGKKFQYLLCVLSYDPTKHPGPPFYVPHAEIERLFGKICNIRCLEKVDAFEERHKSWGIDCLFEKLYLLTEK
Summary of the method: (§1)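 Far-UV CD thermal unfolding at 222 nm, 18 to 80 °C in 2° steps, 10 scans over 60 s per step. Sample was 3 μM purified recombinant TPMT in 20 mM potassium phosphate pH 7.3, 75 mM NaCl, 2% glycerol, 0.5 mM TCEP, 4 mm cuvette. Run without ligand, with 30 μM SAM, or with 60 μM ANS. Tm fitted from three independent measurements.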

[2] = target: T2, TPMT*8 (R215H) (Homo sapiens, UniProt P51580, R215H); assay: ITC binding of SAM and ANS to TPMT*8
T2 sequence (P51580 1-245 R215H): T1 sequence (P51580 1-245) with R215H
Summary of the method: (§2)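 Isothermal titration calorimetry at 25 °C (reference power 7 μcal s−1) of ~50 μM His-tag-cleaved recombinant human TPMT (residues 1–245; E. coli BL21-CodonPlus(DE3)-RIL; Ni-NTA and gel filtration). Thirteen injections per run, at least three runs per variant–ligand pair, fitted to a binding model.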

[3] = target: T2, TPMT*8 (R215H); assay: Thermal denaturation by CD at 222 nm in the presence of ligand, TPMT*8; type: binding
Summary of the method: as §1

[4] = target: T1, TPMTwt; assay: Thermal denaturation monitored as ANS fluorescence emission at 475 nm, TPMTwt; type: binding; settings: ANS emission at 475 nm, ANS in 20-fold molar excess (60 μM)
Summary of the method: (§3)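 Scanned 18 to 80 °C in 2° steps. Excitation 360 nm, emission 400–600 nm. Tm taken from the relative change in maximum intensity at 475 nm, three independent measurements.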

[5] = target: T3, TPMT*6 (Y180F) (Homo sapiens, UniProt P51580, Y180F); assay: ITC binding of SAM and ANS to TPMT*6
T3 sequence (P51580 1-245 Y180F): T1 sequence (P51580 1-245) with Y180F
Summary of the method: as §2

[6] = target: T3, TPMT*6 (Y180F); assay: Thermal denaturation monitored as ANS fluorescence emission at 475 nm, TPMT*6; type: binding; settings: ANS emission at 475 nm, ANS in 20-fold molar excess (60 μM)
Summary of the method: as §3

[7] = target: T3, TPMT*6 (Y180F); assay: Thermal denaturation by CD at 222 nm in the presence of ligand, TPMT*6; type: binding
Summary of the method: as §1

[8] = target: T2, TPMT*8 (R215H); assay: Thermal denaturation monitored as ANS fluorescence emission at 475 nm, TPMT*8; type: binding; settings: ANS emission at 475 nm, ANS in 20-fold molar excess (60 μM)
Summary of the method: as §3

[9] = target: T4, TPMT (Homo sapiens, UniProt P51580); assay: ANS and SAM binding to TPMT, all investigated variants; settings: dissociation constant, ANS, ITC (fluorescence and ITC)
T4 sequence (P51580 1-245): T1 sequence (P51580 1-245)
Summary of the method: as §2

[10] = target: T1, TPMTwt; assay: ITC binding of SAM and ANS to TPMTwt; settings: dissociation constant, 25 °C
Summary of the method: as §2

[11] = Thermal denaturation of the TPMT variants by CD at 222 nm, no ligand; type: physicochemical, human; settings: 3 μM protein, pH 7.3
Summary of the method: as §1

[12] = TPMT enzyme activity on purified recombinant protein, 6-MP as substrate; type: biochemical, human; settings: 6-MP as thiopurine substrate
Summary of the method: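 Activity of purified recombinant TPMT measured as rate of 6-methyl-mercaptopurine formation from 6-MP, with 14C-labelled S-adenosyl-L-methionine as methyl donor, following an earlier published protocol.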

[13] = cited from earlier work
[14] = CD at 222 nm, ANS in 20-fold molar excess (60 μM), 3 μM protein
[15] = SAM in 10-fold molar excess (30 μM), 3 μM protein

O=S(=O)(O)c1cccc2cccc(Nc3ccccc3)c12 [ANS, 8-anilinonaphthalene-1-sulfonic acid]
thermal melting temperature, +ANS [1, 14]: 53.8 °C and 53.8 ± 0.5 °C | increase of Tm on addition of ANS ([1]; CD at 222 nm, versus no ligand): 7.4 °C | Kd [2]: 202 ± 11 nM | thermal melting temperature, +ANS [3, 14]: 51.5 °C and 51.5 ± 0.4 °C | increase of Tm on addition of ANS ([3]; CD at 222 nm, versus no ligand): 5.0 °C | thermal melting temperature, fluorescence, +ANS [4]: 54.1 °C and 54.1 ± 0.5 °C | Kd [5]: 187 ± 32 nM | thermal melting temperature, fluorescence, +ANS [6]: 49.6 °C and 49.6 ± 0.4 °C | thermal melting temperature, +ANS [7, 14]: 48.6 °C and 48.6 ± 0.7 °C | increase of Tm on addition of ANS ([7]; CD at 222 nm, versus no ligand): 7.2 °C | thermal melting temperature, fluorescence, +ANS [8]: 54.1 °C and 54.1 ± 0.3 °C | Kd [9]: ~200 nM and 200 nM | Kd ([10]; ANS): 219 ± 58 nM

C[S+](CC[C@H](N)C(=O)[O-])C[C@H]1O[C@@H](n2cnc3c(N)ncnc32)[C@H](O)[C@@H]1O (stereo partly shown) [SAM, S-adenosylmethionine]
thermal melting temperature, circular dichroism, +SAM [1, 15]: 46.8 ± 0.5 °C | Kd [2]: 1500 ± 100 nM | thermal melting temperature, circular dichroism, +SAM [3, 15]: 47.3 ± 0.3 °C | Kd [5]: 1800 ± 500 nM | thermal melting temperature, circular dichroism, +SAM [7, 15]: 40.5 ± 0.5 °C | Kd ([10]; SAM): 2200 ± 700 nM

B1: TPMT*6: naturally occurring TPMT variant, Y180F, purified recombinant protein (protein, UniProt P51580 1-245, looked up, variant Y180F)
Thiopurine S-methyltransferase: T1 sequence (P51580 1-245) with Y180F
thermal melting temperature, circular dichroism, no ligand [11]: 41.4 ± 1.1 °C | in vitro enzyme functionality [12]: fully functional; also recorded: normal functionality

B2: TPMTwt: recombinant wild-type human thiopurine S-methyltransferase (residues 1–245) (protein, UniProt P51580 1-245, looked up)
Thiopurine S-methyltransferase: T1 sequence (P51580 1-245)
thermal melting temperature, circular dichroism, no ligand [11]: 46.4 ± 0.6 °C

B3: TPMT*8: naturally occurring TPMT variant, R215H, purified recombinant protein (protein, UniProt P51580 1-245, looked up, variant R215H)
Thiopurine S-methyltransferase: T1 sequence (P51580 1-245) with R215H
reported in vivo enzyme activity class [13]: intermediate | thermal melting temperature, circular dichroism, no ligand [11]: 46.5 ± 0.4 °C | in vitro enzyme functionality [12]: fully functional; also recorded: normal functionality
